ChEMBL document CHEMBL3421622, “New organochalcogen multitarget drug: synthesis and antioxidant and antitumoral activities of chalcogenozidovudine derivatives” (J Med Chem, 2015)
pIC50: −log10 of the molar value. Calls of active or inactive are those of the source. The calls are words filed in the database; no cut-off is given here.

How the values were obtained:
[1] = Antioxidant activity assessed as thiol peroxidase-like activity assessed as time required to oxidize 50% of benzenethiol during reduction of hydrogen peroxide measured for 180 secs by UV spectroscopic analysis; details: 0.05 h
Brain = assay: Antioxidant activity in Wistar rat brain assessed as inhibition of TBARS formation at 200 uM after 60 mins by spectrophotometric method relative to control; format: functional
In short: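 Adult male Wistar rat brain (250−350 g) homogenized 1:10 w/v in 10 mM Tris-HCl pH 7.4 and spun at 2000 rpm for 10 min; low-speed supernatant (S1) used. Blank lacked Fe. TBARS read at 532 nm against MDA standard. Three experiments.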

Liver [2] = assay: Toxicity in rat liver assessed as effect on cell viability at 50 to 200 uM after 2 hrs by MTT reduction assay relative to control
In short: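 Liver slices from healthy adult rats preincubated 10 min in Krebs Ringer pH 7.4. Compound added to 200, 100 or 50 μM final for 2 h at 37 °C. MTT (5 mg/mL) added for 30 min at 37 °C, formazan dissolved in DMSO, absorbance read at 570 and 700 nm. Expressed as % of untreated; three experiments.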

Liver [3] = assay: Toxicity in rat liver slices assessed as change in ALT release relative to control; details: in vitro
5637 [4] = assay: Induction of apoptosis in human 5637 cells assessed as DNA fragmentation at 50 to 100 uM after 48 hrs by TUNEL assay relative to control; format: functional, cell-based
In short: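 5637 cells treated 48 h, then collected and fixed. TdT-mediated BrdU labelling of fragmented DNA, detected with TMR-anti-BrdU after 30 min staining in the dark at room temperature. TUNEL-positive cells counted by flow cytometry.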

5637 [5] = assay: Cytotoxicity against human 5637 cells assessed as growth inhibition at 50 uM after 48 hrs by MTT assay relative to control; format: functional; details: Homo sapiens, 5637, 48 h; read-out: GI
In short: (§1)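 5637 cells in log phase, seeded at 2 × 10^4 per well and grown 24 h. Exposed for 24, 48 or 72 h to 200−12.5 μM in DMSO (final ≤0.25%, vehicle group included). MTT added for 3 h, formazan dissolved in DMSO, read at 492 nm. Growth inhibition = [1 − Abs treated/Abs control] × 100%. […] Three independent experiments.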

5637 [6] = assay: Downregulation of survivin mRNA expression in human 5637 cells at 100 uM after 48 hrs by real-time PCR analysis relative to control; format: functional, cell-based
In short: (§2)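 5637 cells seeded at 2 × 10^5 per well and grown 24 h. Treated with 50 or 100 μM for 48 h, washed in PBS, RNA extracted. Bax, Bcl-2, caspase-9 and survivin mRNA measured by real-time PCR; Bax:Bcl-2 ratio derived. Experiments in triplicate.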

5637 [7] = assay: Induction of apoptosis in human 5637 cells assessed as early and late apoptotic cells at 100 uM after 48 hrs by annexin V-PE/7-AAD staining-based flow cytometric analysis (reference value: 7.36%); format: functional
5637 [8] = assay: Upregulation of caspase-9 mRNA expression in human 5637 cells at 100 uM after 48 hrs by real-time PCR analysis relative to control; format: functional, cell-based
In short: as §2

5637 [9] = assay: Downregulation of Bcl2 mRNA expression in human 5637 cells at 100 uM after 48 hrs by real-time PCR analysis relative to control; format: functional, cell-based
In short: as §2

Liver [10] = assay: Toxicity in rat liver assessed as change in AST release relative to control; format: tissue-based
5637 [11] = assay: Induction of apoptosis in human 5637 cells assessed as ratio of Bax mRNA to Bcl2 mRNA level at 50 uM after 48 hrs by real-time PCR analysis (reference value: 0.08 to 0.13); format: functional
In short: as §2

[12] = Antioxidant activity assessed as thiol peroxidase-like activity assessed as time required to oxidize 50% of benzenethiol during reduction of hydrogen peroxide measured for 180 secs by UV spectroscopic analysis relative to control; details: 0.05 h
5637 [13] = assay: Induction of apoptosis in human 5637 cells assessed as ratio of Bax mRNA to Bcl2 mRNA level at 100 uM after 48 hrs by real-time PCR analysis (reference value: 0.08 to 0.13); format: functional
In short: as §2

5637 [14] = assay: Cytotoxicity against human 5637 cells assessed as growth inhibition after 48 hrs by MTT assay; format: functional, cell-based; details: Homo sapiens, 5637, 48 h
In short: as §1

5637 [15] = assay: Cytotoxicity against human 5637 cells assessed as growth inhibition at 12.5 to 200 uM after 48 hrs by MTT assay relative to control; format: functional
In short: as §1

5637 [16] = assay: Cytotoxicity against human 5637 cells assessed as dead cells at 100 uM after 48 hrs by calcein/ethidium bromide staining-based fluorescence microscopic analysis relative to control; format: functional, cell-based
In short: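 5637 bladder carcinoma cells (DMEM, 10% FBS) seeded at 2 × 10^4 per well and grown 24 h. Exposed to 100 or 50 μM compound for 48 h. Washed, then stained with calcein (live, green) and ethidium homodimer (dead, red). Scored by multicolor fluorescence microscopy.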

5637 [17] = assay: Induction of apoptosis in human 5637 cells at 50 uM after 48 hrs by annexin V-PE/7-AAD staining-based flow cytometric analysis (reference value: 7.36%); format: functional
5637 [18] = assay: Cytotoxicity against human 5637 cells assessed as growth inhibition at 100 to 200 uM after 48 hrs by MTT assay relative to control; format: functional
In short: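 5637 bladder carcinoma cells in DMEM with 10% FBS, seeded 2 × 10^4/well, grown 24 h at 37 °C, 5% CO2. Exposed to 200–12.5 μM from DMSO stocks (final DMSO ≤0.25%, solvent control) for 48 h. MTT added for 3 h, formazan dissolved in DMSO, read at 492 nm. Growth inhibition = [1 − Abs treated/Abs control] × 100%. Three independent experiments.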

For Cc1cn([C@H]2C[C@H](N=[N+]=[N-])[C@@H](C[Se]c3cccc4ccccc34)O2)c(=O)[nH]c1=O, the t50 [1] was 66.3 min and the inhibition at 200 µM (Brain; 1 h) was 80%.
For Cc1ccc([Se]C[C@H]2O[C@@H](n3cc(C)c(=O)[nH]c3=O)C[C@@H]2N=[N+]=[N-])cc1, the Activity (Liver [2]) was “Non-toxic”, the Activity (Liver [3]) was “Non-toxic” and the Activity 5637 [4] was “Active”. The t50 [1] was 22.5 min, the inhibition of growth at 50 µM 5637 [5] was 50% and the Activity 5637 [6] was “Active”. For the same compound, the inhibition (Brain) was “Active”, the Activity 5637 [7] was 89.6% and the Activity 5637 [8] was “Active”. The Activity 5637 [9] was “Active”, the Activity (Liver [10]) was “Non-toxic” and the Ratio 5637 [11] was 0.5. The “fold change (FC)” value [12] was 4, the Ratio 5637 [13] was 19.4 and the pIC50 5637 [14] was 4.29.
In the case of Cc1cc(C)c([Se]C[C@H]2O[C@@H](n3cc(C)c(=O)[nH]c3=O)C[C@@H]2N=[N+]=[N-])c(C)c1, the t50 [1] was 97.5 min and the inhibition (Brain) was “Active”.
With Cc1cn([C@H]2C[C@H](N=[N+]=[N-])[C@@H](CO)O2)c(=O)[nH]c1=O [ZIDOVUDINE] the Activity (Liver [3]) was “Non-toxic”, the Activity 5637 [4] was “inactive” and the “growth inhibition (GI)” value 5637 [15] was >50%. For the same compound, the t50 [1] was 66.5 min, the inhibition of growth at 50 µM 5637 [5] was 50% and the Activity 5637 [16] was “inactive”. For the same compound, the Activity 5637 [9] was “Active”, the Activity (Liver [10]) was “Non-toxic” and the Activity 5637 [17] was 7.74%. The pIC50 5637 [14] was 5.15.
For Cc1cn([C@H]2C[C@H](N=[N+]=[N-])[C@@H](C[Se]c3ccc(Cl)cc3)O2)c(=O)[nH]c1=O, the Activity (Liver [2]) was “Non-toxic”, the Activity (Liver [3]) was “Non-toxic” and the Activity 5637 [4] was “Active”. For the same compound, the t50 [1] was 15.2 min, the inhibition of growth at 50 µM 5637 [5] was 50% and the Activity 5637 [6] was “Active”. The inhibition (Brain) was “Active”, the Activity 5637 [7] was 92.8% and the Activity 5637 [16] was “Active”. For the same compound, the Activity 5637 [8] was “Active”, the Activity 5637 [9] was “Active” and the Activity (Liver [10]) was “Non-toxic”. The Ratio 5637 [11] was 0.9, the “fold change (FC)” value [12] was 4 and the Activity 5637 [17] was 71.12%. For the same compound, the Ratio 5637 [13] was 4.8 and the pIC50 5637 [14] was 4.39.
In the case of Cc1cn([C@H]2C[C@H](N=[N+]=[N-])[C@@H](C[Se]c3ccccc3)O2)c(=O)[nH]c1=O, the Activity (Liver [2]) was “Non-toxic”, the Activity (Liver [3]) was “Non-toxic” and the Activity 5637 [4] was “Active”. The t50 [1] was 56.4 min, the Activity 5637 [6] was “Active” and the inhibition (Brain) was “Active”. The Activity 5637 [7] was 90.74%, the Activity 5637 [8] was “Active” and the Activity 5637 [9] was “Active”. For the same compound, the “growth inhibition (GI)” value 5637 [18] was >50%, the Activity (Liver [10]) was “Non-toxic” and the Ratio 5637 [11] was 1.45. For the same compound, the Ratio 5637 [13] was 10.6 and the pIC50 5637 [14] was 4.10.
